Reference: ChEMBL document CHEMBL1275598, “In vitro activity of ceftaroline against community-associated methicillin-resistant, vancomycin-intermediate, vancomycin-resistant, and daptomycin-nonsusceptible Staphylococcus aureus isolates” (2010)
≈ marks a conversion by molar mass, not a printed value.

Columns and labels:
Assay type in all cases: functional
Staphylococcus aureus [1] = assay: Antimicrobial activity against vancomycin intermediate Staphylococcus aureus NRS-404 expressing SCCmec type 2 element by microdilution method
In short: (§1)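 MIC by broth microdilution in cation-adjusted Mueller-Hinton broth, following CLSI guidelines; antibiotic powders reconstituted per CLSI. Read visually as the lowest drug concentration well with no visible growth. S. aureus ATCC 29213 and E. faecalis ATCC 29212 served as control strains. CA-MRSA: hospital patients culture-positive within 48 h of admission. DNSSA: patient blood isolates. VISA: obtained from the NARSA program.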

Staphylococcus aureus [2] = assay: Antimicrobial activity against community-acquired methicillin-resistant Staphylococcus aureus assessed as susceptible isolates by microdilution method
In short: (§2)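 MICs by CLSI broth microdilution in cation-adjusted Mueller-Hinton broth, read visually as the lowest concentration with no visible growth. Percentages of susceptible or resistant isolates assigned using CLSI breakpoints. Isolates: CA-MRSA (n = 92, positive within 48 h of admission) and DNSSA (n = 7, blood).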

Staphylococcus aureus [3] = assay: Antimicrobial activity against vancomycin resistant Staphylococcus aureus VRS-3 expressing SCCmec type 4 element by microdilution method
In short: (§3)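 Broth microdilution per CLSI in cation-adjusted Mueller-Hinton broth. Antibiotic powders were reconstituted per CLSI. The MIC was read visually as the lowest drug concentration with no visible growth. S. aureus ATCC 29213 and E. faecalis ATCC 29212 served as control strains. VISA and VRSA isolates came from the NARSA program.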

Staphylococcus aureus [4] = assay: Antimicrobial activity against vancomycin-intermediate Staphylococcus aureus assessed as resistant isolates by microdilution method
In short: (§4)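 CLSI broth microdilution MICs in cation-adjusted Mueller-Hinton broth, read visually as the lowest concentration with no visible growth. Percent of isolates classed susceptible or resistant was assigned using CLSI breakpoints.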

Staphylococcus aureus [5] = assay: Antimicrobial activity against vancomycin-resistant Staphylococcus aureus assessed as susceptible isolates by microdilution method; in short: as §4
Staphylococcus aureus [6] = assay: Antimicrobial activity against vancomycin resistant Staphylococcus aureus VRS-5 expressing SCCmec type 2 element by microdilution method; in short: as §3
Staphylococcus aureus [7] = assay: Antimicrobial activity against daptomycin-nonsusceptible Staphylococcus aureus by microdilution method; conditions: Staphylococcus aureus; in short: as §1
Staphylococcus aureus [8] = assay: Antimicrobial activity against vancomycin intermediate Staphylococcus aureus NRS-18 expressing SCCmec type 2 element by microdilution method; in short: as §1
Staphylococcus aureus [9] = assay: Bactericidal activity against vancomycin-intermediate Staphylococcus aureus assessed as antibiotic concentration that reduced the number of viable cells by =>99.9% by colony count method
In short: (§5)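 MBC per CLSI guidelines. It was taken as the antibiotic concentration giving ≥99.9% reduction in viable cells, based on colony counts from the growth control well and rejection values from Pearson's tables.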

Staphylococcus aureus [10] = assay: Antimicrobial activity against community-acquired methicillin-resistant Staphylococcus aureus by microdilution method; in short: as §1
Staphylococcus aureus [11] = assay: Antimicrobial activity against vancomycin intermediate Staphylococcus aureus NRS-74 expressing SCCmec type 2 element by microdilution method; in short: as §1
Staphylococcus aureus [12] = assay: Antimicrobial activity against vancomycin intermediate Staphylococcus aureus NRS-403 expressing SCCmec type 2 element by microdilution method; in short: as §1
Staphylococcus aureus [13] = assay: Antimicrobial activity against vancomycin resistant Staphylococcus aureus VRS-4 expressing SCCmec type 4 element by microdilution method; in short: as §3
Staphylococcus aureus [14] = assay: Antimicrobial activity against vancomycin intermediate Staphylococcus aureus NRS-22 expressing SCCmec type 2 element by microdilution method; in short: as §1
Staphylococcus aureus [15] = assay: Antimicrobial activity against vancomycin-intermediate Staphylococcus aureus assessed as susceptible isolates by microdilution method
In short: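 CLSI broth microdilution in cation-adjusted Mueller-Hinton broth. MIC is the lowest concentration well with no visible growth, read by eye. Isolates were classed susceptible from CLSI breakpoints. S. aureus ATCC 29213 and E. faecalis ATCC 29212 were used as MIC control strains.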

Staphylococcus aureus [16] = assay: Antimicrobial activity against vancomycin resistant Staphylococcus aureus VRS-9 expressing SCCmec type 2 element by microdilution method; in short: as §3
Staphylococcus aureus [17] = assay: Antimicrobial activity against vancomycin intermediate Staphylococcus aureus NRS-68 expressing SCCmec type 2 element by microdilution method; in short: as §1
Staphylococcus aureus [18] = assay: Antimicrobial activity against vancomycin intermediate Staphylococcus aureus NRS-24 expressing SCCmec type 2 element by microdilution method; in short: as §1
Staphylococcus aureus [19] = assay: Antimicrobial activity against vancomycin resistant Staphylococcus aureus VRS-8 expressing SCCmec element by microdilution method; in short: as §3
Staphylococcus aureus [20] = assay: Antimicrobial activity against daptomycin-nonsusceptible Staphylococcus aureus assessed as susceptible isolates by microdilution method; in short: as §2
Staphylococcus aureus [21] = assay: Antimicrobial activity against vancomycin intermediate Staphylococcus aureus NRS-3 expressing SCCmec type 2 element by microdilution method; in short: as §1
Staphylococcus aureus [22] = assay: Antimicrobial activity against vancomycin-resistant Staphylococcus aureus assessed as resistant isolates by microdilution method; in short: as §4
Staphylococcus aureus [23] = assay: Antimicrobial activity against vancomycin intermediate Staphylococcus aureus NRS-76 expressing SCCmec type 2 element by microdilution method; in short: as §3
Staphylococcus aureus [24] = assay: Antimicrobial activity against vancomycin resistant Staphylococcus aureus VRS-10 expressing SCCmec type 2 element by microdilution method; in short: as §3
Staphylococcus aureus [25] = assay: Antimicrobial activity against community-acquired methicillin-resistant Staphylococcus aureus assessed as resistant isolates by microdilution method; in short: as §2
Staphylococcus aureus [26] = assay: Antimicrobial activity against vancomycin intermediate Staphylococcus aureus NRS-19 expressing SCCmec type 2 element by microdilution method; in short: as §1
Staphylococcus aureus [27] = assay: Antimicrobial activity against vancomycin intermediate Staphylococcus aureus NRS-402 expressing SCCmec type 2 element by microdilution method; in short: as §1
Staphylococcus aureus [28] = assay: Antimicrobial activity against vancomycin intermediate Staphylococcus aureus NRS-4 expressing SCCmec type 2 element by microdilution method; in short: as §1
Staphylococcus aureus [29] = assay: Antimicrobial activity against vancomycin intermediate Staphylococcus aureus NRS-51 expressing SCCmec type 2 element by microdilution method; in short: as §1
Staphylococcus aureus [30] = assay: Antimicrobial activity against vancomycin resistant Staphylococcus aureus VRS-7 expressing SCCmec element by microdilution method; in short: as §3
Staphylococcus aureus [31] = assay: Antimicrobial activity against vancomycin intermediate Staphylococcus aureus NRS-17 expressing SCCmec type 2 element by microdilution method; in short: as §1
Staphylococcus aureus [32] = assay: Antimicrobial activity against vancomycin resistant Staphylococcus aureus VRS-2 expressing SCCmec type 2 element by microdilution method; in short: as §3
Staphylococcus aureus [33] = assay: Antimicrobial activity against vancomycin intermediate Staphylococcus aureus NRS-27 expressing SCCmec type 2 element by microdilution method; in short: as §1
Staphylococcus aureus [34] = assay: Bactericidal activity against daptomycin-nonsusceptible Staphylococcus aureus assessed as antibiotic concentration that reduced the number of viable cells by =>99.9% by colony count method; in short: as §5
Staphylococcus aureus [35] = assay: Antimicrobial activity against vancomycin intermediate Staphylococcus aureus NRS-73 expressing SCCmec type 4d element by microdilution method; in short: as §1
Staphylococcus aureus [36] = assay: Antimicrobial activity against vancomycin intermediate Staphylococcus aureus NRS-126 expressing SCCmec type 2 element by microdilution method; in short: as §1
Staphylococcus aureus [37] = assay: Bactericidal activity against community-acquired methicillin-resistant Staphylococcus aureus assessed as antibiotic concentration that reduced the number of viable cells by =>99.9% by colony count method
In short: (§6)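 MBC per CLSI following microdilution in cation-adjusted Mueller-Hinton broth. Defined as the concentration giving ≥99.9% reduction in viable cells, judged from colony counts of the growth control well against Pearson rejection-value tables. CA-MRSA isolates were hospital patients' isolates with positive MRSA culture within 48 h of admission.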

Staphylococcus aureus [38] = assay: Antimicrobial activity against daptomycin-nonsusceptible Staphylococcus aureus assessed as resistant isolates by microdilution method; in short: as §2
Staphylococcus aureus [39] = assay: Antimicrobial activity against vancomycin intermediate Staphylococcus aureus NRS-26 expressing SCCmec type 2 element by microdilution method; in short: as §1
Staphylococcus aureus [40] = assay: Bactericidal activity against vancomycin-resistant Staphylococcus aureus assessed as antibiotic concentration that reduced the number of viable cells by =>99.9% by colony count method; conditions: Staphylococcus aureus; in short: as §6
Staphylococcus aureus [41] = assay: Antimicrobial activity against vancomycin intermediate Staphylococcus aureus NRS-23 expressing SCCmec type 2 element by microdilution method; in short: as §1
Staphylococcus aureus [42] = assay: Antimicrobial activity against vancomycin intermediate Staphylococcus aureus NRS-118 expressing SCCmec type 1 element by microdilution method; in short: as §1
Staphylococcus aureus [43] = assay: Antimicrobial activity against vancomycin resistant Staphylococcus aureus VRS-6 expressing SCCmec type 2 element by microdilution method; in short: as §3
Staphylococcus aureus [44] = assay: Antimicrobial activity against vancomycin-resistant Staphylococcus aureus by microdilution method; in short: as §3
Staphylococcus aureus [45] = assay: Antimicrobial activity against vancomycin resistant Staphylococcus aureus VRS-1 expressing SCCmec type 2 element by microdilution method; in short: as §3
Staphylococcus aureus [46] = assay: Antimicrobial activity against vancomycin-intermediate Staphylococcus aureus by microdilution method; in short: as §3

`CCC[C@@H]1C[C@@H](C(=O)N[C@@H]([C@H]2O[C@H](SC)[C@H](O)[C@@H](O)[C@H]2O)[C@H](C)Cl)N(C)C1` [CLINDAMYCIN] was tested, and the MIC (Staphylococcus aureus [1]) was 0.06 µg/mL (≈ 0.141 µM), the Activity (Staphylococcus aureus [2]) was 64% and the MIC (Staphylococcus aureus [3]) was > 64 µg/mL. The Activity (Staphylococcus aureus [4]) was 83%, the Activity (Staphylococcus aureus [5]) was 0% and the MIC (Staphylococcus aureus [6]) was > 64 µg/mL. The MIC50 (Staphylococcus aureus [7]) was > 64 µg/mL, the MIC (Staphylococcus aureus [8]) was > 64 µg/mL and the MBC50 (Staphylococcus aureus [9]) was >64 µg/mL. For the same molecule, the MBC90 (Staphylococcus aureus [9]) was >64 µg/mL, the MBC (Staphylococcus aureus [9]; Staphylococcus aureus) was > 0.12 µg/mL and the MIC50 (Staphylococcus aureus [10]) was 0.12 µg/mL (≈ 0.282 µM). The MIC90 (Staphylococcus aureus [10]) was > 64 µg/mL, the MIC (Staphylococcus aureus [11]) was > 64 µg/mL and the MIC (Staphylococcus aureus [12]) was > 64 µg/mL. For the same molecule, the MIC (Staphylococcus aureus [13]) was > 64 µg/mL, the MIC (Staphylococcus aureus [14]) was > 64 µg/mL and the Activity (Staphylococcus aureus [15]) was 17%. The MIC (Staphylococcus aureus [16]) was > 64 µg/mL, the MIC (Staphylococcus aureus [17]) was > 64 µg/mL and the MIC (Staphylococcus aureus [18]) was > 64 µg/mL. The MIC (Staphylococcus aureus [19]) was > 64 µg/mL, the Activity (Staphylococcus aureus [20]) was 14% and the MIC (Staphylococcus aureus [21]) was > 64 µg/mL. The Activity (Staphylococcus aureus [22]) was 100%, the MIC (Staphylococcus aureus [23]) was 0.06 µg/mL (≈ 0.141 µM) and the MIC (Staphylococcus aureus [24]) was > 64 µg/mL. For the same molecule, the Activity (Staphylococcus aureus [25]) was 36%, the MIC (Staphylococcus aureus [26]) was > 64 µg/mL and the MIC (Staphylococcus aureus [27]) was > 64 µg/mL. For the same molecule, the MIC (Staphylococcus aureus [28]) was > 64 µg/mL, the MIC (Staphylococcus aureus [29]) was > 64 µg/mL and the MIC (Staphylococcus aureus [30]) was > 64 µg/mL. For the same molecule, the MIC (Staphylococcus aureus [31]) was 0.06 µg/mL (≈ 0.141 µM), the MIC (Staphylococcus aureus [32]) was > 64 µg/mL and the MIC (Staphylococcus aureus [33]) was > 64 µg/mL. For the same molecule, the MBC50 (Staphylococcus aureus [34]) was >64 µg/mL, the MIC (Staphylococcus aureus [35]) was 0.06 µg/mL (≈ 0.141 µM) and the MIC (Staphylococcus aureus [36]) was > 64 µg/mL. The MBC50 (Staphylococcus aureus [37]) was 8 µg/mL (≈ 18.8 µM), the MBC (Staphylococcus aureus [37]; Staphylococcus aureus) was > 1 µg/mL and the Activity (Staphylococcus aureus [38]) was 86%. For the same molecule, the MIC (Staphylococcus aureus [39]) was > 64 µg/mL, the MBC (Staphylococcus aureus [40]) was > 64 µg/mL and the MIC (Staphylococcus aureus [41]) was > 64 µg/mL. For the same molecule, the MIC (Staphylococcus aureus [42]) was > 64 µg/mL, the MIC (Staphylococcus aureus [43]) was > 64 µg/mL and the MIC (Staphylococcus aureus [44]) was > 64 µg/mL. For the same molecule, the MIC50 (Staphylococcus aureus [44]) was > 64 µg/mL, the MIC90 (Staphylococcus aureus [44]) was > 64 µg/mL and the MIC (Staphylococcus aureus [45]) was > 64 µg/mL. The MIC50 (Staphylococcus aureus [46]) was > 64 µg/mL and the MIC90 (Staphylococcus aureus [46]) was > 64 µg/mL.
